# Only some compounds are listed: those with a hit (about 2.5% of all), similar ones and a draw of the others.
# SENP8 block-1 = blocks the human protease SENP8; Q96LD8; purified SENP8, Z-RLRGG-aminoluciferin cleavage, luminescence; inhibition, % at 10 µM; 330,000 compounds, 1.2% hits; in the data active = inhibition above about 50%
# Target sequence (Q96LD8 whole entry, looked up): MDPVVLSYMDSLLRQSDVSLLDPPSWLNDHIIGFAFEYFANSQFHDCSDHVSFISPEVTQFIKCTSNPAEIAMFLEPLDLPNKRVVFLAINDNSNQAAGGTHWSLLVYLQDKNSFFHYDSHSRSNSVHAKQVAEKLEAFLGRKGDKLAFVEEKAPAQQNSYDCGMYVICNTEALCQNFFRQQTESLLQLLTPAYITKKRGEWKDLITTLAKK
# SENP6 block = inhibitors of human SENP6 protease; Q9GZR1; Recombinant SENP6 catalytic domain, aminoluciferin luminescence; inhibition, % at 10 µM; 330,000 compounds, 1.8% hits; AID 2599;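 active = inhibition above about 50% at the single tested dose, limit read from the data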;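 also: plate controls were DMSO wells with enzyme for no effect and DMSO wells lacking enzyme for full effect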
# SENP8 block-2 = blocks human SENP8 cleavage of Nedd8 substrate. Q96LD8. recombinant SENP8, Nedd8 substrate fluorescence. inhibition, % at 20 µM. 360,000 compounds, 0.64% hits. AID 602440; in the data active = inhibition mostly above about 40%, no sharp cut-off; inactive = mostly below about 27%
# SENP1 FRET inh = blocks the human SENP1 SUMO protease catalytic domain. recombinant SENP1 catalytic domain, CyPet-SUMO1-YPet FRET cleavage. 360,000 compounds, 0.21% hits. AID 624204. inhibition, % at 10 µM. Q9P0U3;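 active = inhibition at least 30% at 10 µM, raw YFP signal under a set limit, fluorescence ratio 0.5 to 1.5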;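 also: 0% = enzyme with DMSO and 100% = no enzyme wells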
#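 Test system: hSENP1 catalytic domain, recombinant; Amount: 20 pM final SENP1 enzyme; Medium: Tris pH 8 buffer plus EDTA, NaCl, BME, BSA, NP40, catalase; Schedule: 50 min enzyme reaction, room temperature, light-protected; Technique: FRET fluorescence in CFP and YFP emission channels; Controls: no-enzyme wells low, DMSO-plus-enzyme wells high control.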
# SENP7 inh = inhibitors of human SENP7 protease; Q9BQF6; recombinant SENP7, Z-RLRGG-aminoluciferin luminescence, 40 min; inhibition, % at 5 µM; 330,000 compounds, 1.5% hits; AID 434973;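 active = inhibition above about 50% at the single test dose, limit read from the data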;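 also: plate controls were DMSO with enzyme for no effect and no enzyme buffer wells for full effect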
# Target sequence (Q9BQF6 706-1050 limits assumed): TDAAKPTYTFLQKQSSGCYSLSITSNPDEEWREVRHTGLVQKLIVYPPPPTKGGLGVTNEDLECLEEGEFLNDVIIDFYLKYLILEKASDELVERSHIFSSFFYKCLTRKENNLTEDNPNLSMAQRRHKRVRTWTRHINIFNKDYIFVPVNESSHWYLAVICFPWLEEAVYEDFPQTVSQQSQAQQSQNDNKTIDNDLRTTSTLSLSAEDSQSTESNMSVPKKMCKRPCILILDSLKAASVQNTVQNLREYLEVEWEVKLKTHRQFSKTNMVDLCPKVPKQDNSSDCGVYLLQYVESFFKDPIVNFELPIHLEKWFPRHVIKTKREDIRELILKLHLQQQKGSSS
# SENP8 conf = confirmation of human SENP8 protease inhibitors | shares compounds with SENP7 inh | Recombinant SENP8, Z-RLRGG-aminoluciferin luminescence, 60 min | inhibition, % at 12.5 µM | 6,200 compounds, 40% hits;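 active = mean inhibition across replicates above about 50%, limit read from the data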
# SENP6 conf = confirmation of human SENP6 protease inhibitors; 6,200 compounds, 58% hits; inhibition, % at 12.5 µM; recombinant SENP6, Z-RLRGG-aminoluciferin luminescence; shares compounds with SENP7 inh
# SENP7 confirm = human SENP7 inhibition, confirmed. shares compounds with SENP7 inh. recombinant SENP7, Z-RLRGG-aminoluciferin luminescence, 40 min. inhibition, % at 12.5 µM. 6,200 compounds, 69% hits
# Casp3 select = inhibits human caspase-3 in SENP selectivity test; shares compounds with SENP7 inh; purified caspase-3, Z-DEVD-aminoluciferin luminescence, 60 min; inhibition, % at 12.5 µM; 6,200 compounds, 60% hits;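 active = mean inhibition above about 50%, limit read from the data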;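 also: plate controls were enzyme with DMSO for no effect and wells without caspase-3 for full effect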
# Luc interf = counter-screen for SENP inhibitors: luminescence interference; shares compounds with SENP7 inh; Pre-incubated SENP8/Z-RLRGG-aminoluciferin, luciferase luminescence interference; inhibition, % at 12.5 µM; 6,200 compounds, 39% hits; AID 488919;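 active = mean inhibition above about 50% when retested at one dose, limit read from the data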;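 also: plate controls were DMSO wells with completed reaction for no effect and substrate without enzyme for full effect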
# Active calls of the source: *; i = inactive; . = not tested or not shown.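 The calls were made as follows, unless noted: active = mean inhibition above about 50% in the one-dose retest (limit read from the data); inactive = the rest.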
SMILES,SENP8 block-1,SENP6 block,SENP8 block-2,SENP1 FRET inh,SENP7 inh,SENP8 conf,SENP6 conf,SENP7 confirm,Casp3 select,Luc interf
Cc1ccc2[nH]c3c(c2c1)CN(C(=O)CN1CCCc2ccccc21)CC3,36.3,94.6*,-14.2,-20.6,33.7,-8.7,-5.6,-7.3,2.2,1.2
Cc1cccc(OCCCC(=O)Nc2ccc(S(=O)(=O)Nc3onc(C)c3C)cc2)c1,6.6,-0.8,-14.5,2.3,-6.8,.,.,.,.,.
O=C(Nc1nc2c(F)cc(F)cc2s1)c1ccccn1,63.9*,70.2*,-8.3,-8.0,93.5*,61.2*,68.8*,30.9,78.6*,13.7
COc1ccc(C(=O)Nc2nnc(-c3cccs3)s2)cc1,-9.2,-12.4,-467.8,0.2,55.9*,-4.3,-4.3,-2.5,18.7,8.0
COc1ccc2c(c1OC)C(=O)N1c3ccccc3SC21 (centres undefined),28.5,50.4*,-306.8,-0.9,11.6,40.0,36.7,77.7*,58.2*,28.7
CCOc1ccc(/C=C/[N+](=O)[O-])c2ccccc12,44.1,67.2*,18.2,-12.4,27.5,13.5,6.8,13.1,7.6,3.5
COc1ccc(NC(=O)Nc2nnc(-c3cccs3)s2)cc1,1.9,-3.7,-134.4,-2.8,4.9,.,.,.,.,.
Nc1c2c(nc3sc4c(c13)CCCCC4)CCCCC2,57.2*,72.9*,1.5,0.0,73.9*,25.1,22.7,38.8,18.7,3.1
O=[N+]([O-])c1ccccc1/C=N/Nc1nccnc1Cl,22.0,22.8,15.0,1.8,33.7,.,.,.,.,.
CCOc1ccc(-c2nnc(SCC(=O)N3CCNC3=O)o2)cc1,2.5,11.4,15.9,1.8,-0.3,.,.,.,.,.
O=C(N/N=C/c1ccc(O)cc1)/C(=C/c1ccccc1)CCO,-8.2,-17.5,11.4,-4.3,-3.4,.,.,.,.,.
c1csc(-c2nc3ccccc3[nH]2)c1,3.0,53.0*,i,5.1,39.0,32.9,31.1,69.2*,65.9*,20.7
Cc1ccc(Cn2ccc(-c3cnc(-c4ccccc4)s3)n2)cc1,6.2,51.4*,-415.7,0.9,33.0,18.3,36.3,42.2,18.3,20.7
Cc1ccc(-c2nc3ccccc3[nH]2)s1,92.8*,97.0*,-482.8,58.6*,97.2*,95.9*,96.2*,100.3*,96.3*,95.0*
O=C(O)c1nccnc1C(=O)Nc1ccc(Cl)cn1,11.1,96.7*,11.1,0.8,1.7,-9.4,-7.1,-5.8,5.5,4.9
CCOC(=O)CSC1=NC(=O)/C(=C\c2ccc(OC(C)=O)cc2)S1,47.3,71.9*,22.5,-2.8,78.2*,56.9*,52.0*,73.4*,40.8,77.1*
CCCS/C(N)=N/N=C/c1cc(C)ccc1O,10.3,53.3*,32.4,2.8,10.6,19.8,16.9,59.0*,20.5,17.1
O=C(c1ccc(Cl)cc1)c1cnc(-c2ccc(Cl)cc2)s1,-14.4,-3.7,29.8,0.1,-3.8,.,.,.,.,.
O=C(O)c1ccc(OCc2ccc(C(=O)O)o2)cc1,83.5*,88.4*,24.1,-0.2,92.1*,87.2*,88.0*,99.1*,54.7*,70.9*
COc1ccc(/C=N/N=C(\N)c2nonc2N)cc1OC,11.0,17.3,13.4,0.2,26.0,.,.,.,.,.
C[C@H](CO)N1C[C@H](C)[C@@H](CN(C)C(=O)NC2CCCCC2)Oc2c(NS(=O)(=O)c3cn(C)cn3)cccc2C1=O,6.3,4.0,1.4,1.2,-13.8,.,.,.,.,.
COc1ccc2nc(NC(=O)c3ccccc3C(=O)O)sc2c1,-1.1,-18.9,9.5,2.7,-7.5,.,.,.,.,.
O=C(CSc1ccccn1)c1ccc2c(c1)OCO2,54.3*,83.6*,12.5,1.4,73.3*,41.0,70.1*,92.0*,84.3*,74.7*
COc1ccc(CN2C(=O)Cc3c2nc(N)c2c(N)nc(N4CCOCC4)c(C#N)c32)cc1,30.5,65.6*,-446.3,-58.3,27.4,-6.0,-0.7,-10.0,0.7,1.1
Oc1[nH]c2ccccc2c1N=Nc1nc2ccccc2s1,55.4*,71.7*,29.2,41.0*,89.2*,39.7,31.8,50.7*,35.9,42.9
SMILES,SENP8 block-1,SENP6 block,SENP8 block-2,SENP1 FRET inh,SENP7 inh,SENP8 conf,SENP6 conf,SENP7 confirm,Casp3 select,Luc interf
CSc1ccc(-c2cc(=O)c3ccccc3o2)cc1,57.0*,59.1*,-280.4,-20.3,-11.5,66.2*,62.7*,83.8*,51.4*,38.4
C[C@H]1COC2=C1C(=O)C(=O)c1c2ccc2c1CCCC2(C)C,.,.,25.0,3.0,.,.,.,.,.,.
COc1cc(CNc2ccc(O)cc2)cc(Br)c1OCc1ccccc1F,-5.3,22.6,18.7,0.4,60.0*,0.7,4.2,-2.7,-2.0,1.4
CSc1ccc(/C=C/C(=O)Nc2ccccc2)cc1,95.3*,85.1*,-88.3,-1.6,100.7*,69.2*,98.3*,102.1*,97.3*,6.7
COc1cc(SC)ccc1C(=O)N1CCc2ccccc21,-2.7,3.3,17.8,-0.4,-1.6,.,.,.,.,.
CCOc1ccccc1OC(=O)CN1C(=O)c2ccccc2C1=O,-4.1,-1.7,21.8,1.8,-3.1,.,.,.,.,.
CC(C)(C)c1ccc(C(=O)NCCOc2ccccc2F)cc1,59.4*,73.8*,14.5,0.5,71.6*,4.8,69.1*,89.5*,52.4*,46.8
COc1ccc(C(=O)Nc2ccc([N+](=O)[O-])cn2)cc1OC,-10.2,-2.5,12.7,-0.4,1.5,.,.,.,.,.
C[C@H]1CN([C@@H](C)CO)C(=O)CCCn2nncc2CO[C@@H]1CN(C)C(=O)c1ccc2ccn(C)c2c1,.,.,-34.7,-1.0,.,.,.,.,.,.
O=C(O)c1cc(/C=C/c2ccc(N3CCOCC3)cc2)nc2ccccc12,70.0*,1.7,-417.8,-31.0,68.8*,79.0*,78.5*,95.6*,90.3*,83.1*
CC(/C=C1\SC(=S)N(NS(=O)(=O)c2ccccc2)C1=O)=C\c1ccccc1,79.7*,95.8*,33.1,0.8,2.7,92.3*,91.8*,37.1,44.3,16.2
COc1cccc(CNC(=S)Nc2cc(C)ccc2C)c1,-6.4,1.8,3.3,2.3,-7.1,.,.,.,.,.
Brc1ccc(-n2cnc(-c3ccccc3)c2)cc1,69.2*,71.1*,8.4,-2.4,79.3*,61.2*,62.0*,91.6*,58.9*,17.9
